Screening data deposited in PubChem BioAssay by several laboratories.
Tb MetRS inh: T. brucei MetRS inhibitors, primary screen, biochemical, luminescence. purified T. brucei MetRS, ATP depletion, Kinase-Glo luminescence. inhibition, % at 11.9 µM. AID 624268, 2012. 360,000 tested, 0.4% active. methionyl-tRNA synthetase (Trypanosoma brucei brucei);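 active = inhibition above a per-plate cutoff of the control wells' mean inhibition plus 3 SD, cut at about 5.5% in these data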;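 note: 0% = DMSO wells median and 100% = median of wells with control inhibitor compound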
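Dosing: 11.9 µM compound single dose, 0.9% DMSO; Assay system: purified T. brucei MetRS enzyme; Measured by: Kinase-Glo luciferase luminescence reporting remaining unconsumed ATP; Schedule: 15 min plus 2 h at 25 °C.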
iPSC survival up: enhancers of single-cell hiPSC survival, primary screen, ATPlite luminescence; 100% = ROCK inhibitor wells, 0% = DMSO; survival enhancement, % at 20 µM; 360,000 tested, 0.044% active; AID 602274, 2012; in the data active = survival enhancement above about 18%;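 note: cells exposed to compounds for 16 hours before the ATP read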
Exocytosis inh: LAMP-1 surface exposure blockers, TALL-104 cells – cell-based, flow cytometry, MLPCN library, primary screen; TALL-104 LAMP-1 surface exposure; cells stimulated with thapsigargin and PMA; inhibition, % at 10 µM; 360,000 tested, 0.66% active;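 active = inhibition above about 55%, limit read from the data; inconclusive = no clear call, values can overlap the other calls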
MC4R barr agon: MC4R agonists recruiting beta-arrestin, primary screen, cell-based, luminescence, agonist arm of biased-ligand search; 360,000 tested, 0.98% active; U2OS MC4R beta-arrestin complementation; percent of melanotan II response, DMSO zero; AID 540308, 2011; activation, % at 8.9 µM; Melanocortin receptor 4 (Homo sapiens), P32245;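 active = activation above a per-plate cutoff, the mean activation of sample wells on that plate plus 3 SD, cut at about 8% in these data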
Target sequence (P32245 whole entry, looked up): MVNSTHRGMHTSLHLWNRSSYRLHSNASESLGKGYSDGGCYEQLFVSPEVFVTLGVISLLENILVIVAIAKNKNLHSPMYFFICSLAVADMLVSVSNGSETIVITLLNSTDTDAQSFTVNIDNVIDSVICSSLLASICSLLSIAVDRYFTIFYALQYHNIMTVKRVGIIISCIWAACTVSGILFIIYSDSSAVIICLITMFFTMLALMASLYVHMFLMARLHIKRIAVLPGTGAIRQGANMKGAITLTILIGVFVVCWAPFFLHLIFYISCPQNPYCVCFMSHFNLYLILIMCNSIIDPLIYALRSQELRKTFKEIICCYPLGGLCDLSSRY
ABCB6 inh MLPCN: ABCB6 transporter inhibitors, primary screen, K562-ABCB6 cells, flow cytometry, MLPCN library; ATP-binding cassette sub-family B member 6 (Homo sapiens), Q9NP58; K562-ABCB6 porphyrin accumulation, 1 h; active compounds read low; fluorescence ratio to DMSO, % at 10 µM; 360,000 tested, 0.19% active;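 active = fluorescence ratio to DMSO below 75%, the collection mean minus 3 SD; inconclusive = too few cells collected in the well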;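 note: signal is porphyrin accumulated inside mitochondria; 100% equals median channel fluorescence of DMSO control wells; lower ratio means ABCB6 inhibition with less porphyrin fluorescence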
MC4R antagonist: MC4R antagonists of cAMP signaling, primary screen, cell-based, TR-FRET, antagonist arm of biased-ligand search | 360,000 tested, 0.48% active | Melanocortin receptor 4 (Homo sapiens), P32245 | inhibition, % at 6.5 µM | MC4R-expressing cells, MTII-stimulated cAMP, LANCE TR-FRET;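 active = inhibition above its plate's cutoff, the mean of tested wells on that plate plus 3 SD, cut at about 29% in these data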;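 note: 0% = Melanotan II alone and 100% = Melanotan II plus saturating MCL0020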
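System: U2OS-MC4R stable cell line; Technique: Eu-cAMP/anti-cAMP TR-FRET, emission 671 nm; Repeats: single well per compound; Also added: Melanotan II; Dosing: one concentration, 6.5 µM nominal; Schedule: 30-min compound, 1-h challenge, 1-h detection, room temperature.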
MC4R barr conf: MC4R beta-arrestin agonists, retest, confirmation, cell-based, luminescence, U2OS. 2,400 tested, 31% active. shares compounds with MC4R barr agon. U2OS MC4R beta-arrestin recruitment; scaled DMSO 0%, Melanotan II 100%. AID 602192, 2012. activation, % at 8.9 µM;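 active = mean activation across replicates above the hit cutoff set in the earlier primary screen, cut at about 8% in these data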
MOR DOR agonist: agonists of MOR-DOR heterodimerization, counter-screen for MC4R biased agonist project, cell-based, luminescence. shares compounds with MC4R barr agon. U2OS PathHunter beta-arrestin, beta-gal luminescence; percent of deltorphin B response, DMSO zero. activation, % at 9.2 µM. 2,400 tested, 5.8% active;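 active = mean activation across replicates exceeds the hit threshold derived in the earlier primary screen, cut at about 18% in these data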;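 note: 100% = deltorphin B at 0.9 µM final and 0% = DMSO alone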
The depositor's hits bear a star; ? = inconclusive; nt = not tested or not shown. Rows were chosen to be rich in hits. Some 2.6% of all compounds tested hit in one or more screens of this group.

SMILES	Tb MetRS inh	iPSC survival up	Exocytosis inh	MC4R barr agon	ABCB6 inh MLPCN	MC4R antagonist	MC4R barr conf	MOR DOR agonist
CCCCNS(=O)(=O)c1ccc(NC(=O)C2c3ccccc3Oc3ccccc32)cc1	0	3	-5	13*	97	3	13*	6
CCOc1ccc(C2c3[nH]c4ccccc4c3C[C@H]3C(=O)N(C4CCN(Cc5ccccc5)CC4)CC(=O)N23)cc1OC (stereo partly specified)	-1	-1	-4	3	92	12	nt	nt
COc1ccc2cc(-c3cc(C(=O)OCC(=O)Nc4c(C)n(C)n(-c5ccccc5)c4=O)c4ccccc4n3)ccc2c1	-1	-3	-2	21*	90	0	5	3
CCCC/C(C)=N/NC(=O)CN(c1ccc(Br)cc1)S(=O)(=O)c1ccccc1	-1	3	1	0	92	3	nt	nt
O=C(CSc1nc2ccccc2[nH]1)c1c[nH]c2ccccc12	2	0	-4	0	93	-7	nt	nt
COc1ccc(NC(=O)NNC(=O)CCC(=O)Nc2ccccc2Cl)cc1	0	-1	0	0	106	3	nt	nt
CC1CC(C)CN(C(=S)Nc2ccc(SC(F)F)cc2)C1 (stereo unspecified)	0	-1	-3	24*	105	12	5	11
COc1ccc(CCNC(=O)c2c(O)c3c([nH]c2=O)CCCC3)cc1	-1	-1	-2	10*	87	16	8.6*	5
O=C(CCCCCn1c(=S)[nH]c2ccc(N3CCOCC3)cc2c1=O)NCc1cccc(Cl)c1	0	1	2	9.8*	99	12	2	3
CC(=O)Nc1ccc(CN(C)c2c(C)nc3ccc(C(=O)N4CCN(c5ccccc5)CC4)cn23)cc1	0	2	24	-1	96	17	nt	nt
COc1ccccc1OCC(=O)Nc1sc2c(c1C(N)=O)CCC2	0	0	1	-1	81	-10	nt	nt
CCCC1(c2ccccc2)NC(=O)N(CC(=O)Nc2cc(S(=O)(=O)N3CCOCC3)ccc2Cl)C1=O (stereo unspecified)	0	-1	-3	-1	97	12	nt	nt
CC1(C(=O)NS(=O)(=O)c2ccc(Br)cc2)CCN1C(=O)Cc1cccs1 (stereo unspecified)	0	2	-16	-2	99	2	nt	nt
COc1cc(C=c2c3ccccc3n3c2cc(-c2ccccc2)[n+]3C)cc(OC)c1OC	0	-3	19	3	161	-14	nt	nt
Cc1cc(Br)cc(Cl)c1OCC(=O)NC(=O)NCc1ccccc1	0	0	-3	12*	100	2	2	6
Cc1cc(OC(C)C(=O)N(Cc2ccco2)C2CCS(=O)(=O)C2)cc(C)c1Cl (stereo unspecified)	0	2	-2	2	95	5	nt	nt
CC(=O)Nc1cc(-c2ccc(F)cc2)cn2c(-c3ccc(F)c(Cl)c3)cnc12	0	0	1	19*	103	17	18*	5
CC(=O)c1ccc(N/C=C\C(=O)c2ccc(C)cc2)cc1	0	0	-1	-1	93	10	nt	nt
Cc1c(CCOC(=O)c2ccc(Cl)cc2Cl)sc[n+]1CC(=O)c1ccc(Br)cc1	0	-3	8	28*	101	8	23*	23*
Cc1cc(C)n(-c2nc3ccccc3nc2Nc2ccc3[nH]c(=O)[nH]c3c2)n1	0	-1	3	19*	99	3	9.6*	2
COc1cc2c(cc1OC)C(c1ccc(-c3cc(Cl)ccc3Cl)o1)=NCC2	0	-4	6	1	98	-10	nt	nt
O=C(c1ccc(C(F)(F)F)cc1)N1CCC(=O)N(C(CO)Cc2ccccc2)CC1 (stereo unspecified)	-1	-2	11	1	103	4	nt	nt
COc1ccc(NC(=O)c2ccccc2NC(=O)CSc2ccccc2)cc1	0	-4	-9	13*	99	1	-1	5
Cc1ccccc1/C=N/NC(=O)c1sccc1C	-1	-3	-2	-2	96	-2	nt	nt
COC(=O)c1ccc(C(=O)OC)c(NC(=O)CN2CCN(c3ccccc3)CC2)c1	1	2	5	15*	98	-3	14*	14
SMILES	Tb MetRS inh	iPSC survival up	Exocytosis inh	MC4R barr agon	ABCB6 inh MLPCN	MC4R antagonist	MC4R barr conf	MOR DOR agonist
O=C(NCc1ccco1)c1ccc(-c2ccc(F)c(F)c2)c2ccoc12	0	0	1	0	97	21	nt	nt
Cc1cc(NC(=O)Cc2csc(-c3ccccc3)n2)ccc1Br	-1	4	3	15*	95	15	3	7
COc1cc(-c2nnc(COc3ccc(Cl)cc3C)o2)cc(OC)c1OC	0	-1	-1	28*	95	1	6	6
COc1ccc(-c2cc(C(=O)Nc3c(C)n(C)n(-c4ccccc4)c3=O)c3ccccc3n2)cc1	0	0	18	0	96	4	nt	nt
Cc1ccc2oc(-c3cccc(N)c3)nc2c1	-1	-2	1	-4	101	9	nt	nt
CCC(C)(C)c1nnc(NC(=O)CCC2CCCCC2)s1	0	1	-8	1	100	8	nt	nt
COCC(=O)NCCc1nc2ccccc2[nH]1	-1	-3	4	-2	100	0	nt	nt
O=C(CNS(=O)(=O)c1cccc(F)c1)OCC(=O)N1CCCC1=O	0	1	1	-1	91	16	nt	nt
O=C(NCc1nc(-c2ccc(C(F)(F)F)cc2)no1)Nc1ccc(OC(F)(F)F)cc1	-1	-1	20	11*	97	3	5	2
CCCC(c1nnnn1CS(=O)(=O)c1ccc(C)cc1)N1CCN(CC)CC1 (stereo unspecified)	-1	0	7	-3	103	10	nt	nt
COc1ccc(-c2cc(NC=O)c3ncc(-c4cccc(C(C)=O)c4)n3c2)cc1	0	9	1	13*	108	11	13*	2
